Reference: PubChem BioAssay
Inconclusive results are not listed.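 How the source made its calls, unless noted: active means cell viability at or below a set limit in both duplicate runs, the limit being the all-compound median minus 4 SD (cut at about 23% in these data, passing the limit was not always enough); inconclusive means no clear call, values can overlap the other calls; inactive means the rest.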

Key:
[1] = S. cerevisiae growth inhibition in permissive medium (OD615), pilot counter-assay for S. cerevisiae lifespan shortening project, permissive growth control (AID 705;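 active means growth inhibition above 25% in both replicates, a cutoff set 3 SD above the mean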); conditions: OD615, 24 h, at 10 µM, hits give high values
Summary of the method: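 System: engineered DeaD yeast; Medium: permissive raffinose/galactose medium; Compound dosing: 10 µM single dose, 0.25% DMSO; Incubation: 4 h cell pre-growth, 24 h exposure at 30 °C; Technique: OD at 615 nm; Evaluation: growth inhibition from lowered OD615 after 24 h.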

[2] = S. cerevisiae growth inhibition in restrictive medium, OD615, pilot screen, restrictive growth control, yeast lifespan reduction project (AID 706;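 active means growth inhibition above a set limit, 3 SD over mean compound inhibition, in both replicates, cut at about 43% in these data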;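 further: modified DeaD lifespan yeast strain shifted to restrictive glucose medium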); conditions: OD615, 48 h, at 10 µM, hits give high values
Summary of the method: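 Material: modified S. cerevisiae; buffer or medium: CSMM-D glucose medium; doses: one concentration, 10 µM final, 0.25% DMSO; incubation: 48 h compound exposure at 30 °C; detection: optical density at 615 nm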

[3] = doxorubicin toxicity protection in MRP-1 cells – H69AR cells, CellTiter-Glo, duplicate, MRP-1 activator project, pilot screen (AID 807;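 active means viability increase at or above a cutoff of the median across tested compounds plus 3 SD, cut at about 8.5% in these data, passing the limit was not always enough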;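 further: compound pretreatment 18-22 h then 72 h combined with doxorubicin; 0% = doxorubicin alone and 100% = vehicle without doxorubicin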); conditions: H69AR viability with doxorubicin, CellTiter-Glo luminescence; at 10 µM; hits give high values
[4] = viability of HCT116 without oncogenic beta-catenin – human colon tumor cells, pilot screen (AID 823); conditions: HCT116 beta-catenin knockout viability, CellTiter-Glo, 60 h; at 10 µM; hits give low values;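 further: 0% = wells killed by 20 µM Hyamine and 100% = untreated DMSO cell wells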
[5] = viability of PTEN-null HCT116 cells – cell-based, HCT116 clonal line, CellTiter-Glo, pilot screen (AID 824;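 active means viability at or below 27.92% in each of two runs, the all-compound median minus 4 SD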;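 further: 0% = 20 µM Hyamine control and 100% = vehicle cell control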); conditions: HCT116 PTEN-deleted viability, 60 h, at 10 µM, hits give low values
[6] = RAM pathway blockade in budding yeast – dse1pr::URA3 reporter, 5-FOA selection, pilot screen (AID 869;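 active means inhibition over a set limit, the all-compound mean plus 3 SD, in both replicate runs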;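 further: 0% = DMSO wells with no growth and 100% = 10 µM 1-NA-PP1 with full growth; RAM network block rescues cells from 5-FOA so hits raise OD615 growth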); conditions: S. cerevisiae dse1pr::URA3 5-FOA growth, OD615, 2 d; at 10 µM; hits give high values; strain carries analog-sensitive mutant Cbk1 kinase
[7] = RAM signaling pathway blockade in yeast – S. cerevisiae, Pdr1DBD-CYC8 efflux-inhibited sensitized strain, primary screen (AID 1298;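 active means RAM network inhibition above 8.4% in each of two replicates, 3 SD over the compound average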;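 further: 0% = DMSO untreated cells without growth and 100% = 10 µM 1-NA-PP1 full growth; higher means more yeast growth rescued from 5-FOA killing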); conditions: S. cerevisiae cbk1-as DSE1-URA3 strain, 5-FOA growth OD615, 2 d; at 50 µM; hits give high values

COc1ccc(-c2nnc3ccc(SCC(=O)N4CCOCC4)nn23)cc1
inactive: growth inhibition [1] 3.68% | growth inhibition [2] 30.1% | viability increase [3] -2.73% | viability [4] 99.6% | viability [5] 105% | inhibition [6] 0.96% | RAM network inhibition [7] 0.73%

CCN1CCCC1CNC(=O)Cn1cnc2sc(C)c(S(=O)(=O)N3CCC(C)CC3)c2c1=O (centres undefined)
inactive: growth inhibition [1] -4.5% | growth inhibition [2] -14.6% | viability increase [3] -4.44% | viability [4] 104% | viability [5] 84% | inhibition [6] 2.9% | RAM network inhibition [7] 4.06%

CN(C)/C=N/c1c(C#N)cnn1-c1ccccc1
inactive: growth inhibition [1] -5.88% | growth inhibition [2] -14.5% | viability increase [3] -1.11% | viability [4] 103% | viability [5] 96.6% | inhibition [6] 1.95% | RAM network inhibition [7] 4.32%

COC(=O)C1C(=O)C=C(N2CCOCC2)CC1(C)C (centres undefined)
inactive: growth inhibition [1] -10.6% | growth inhibition [2] -10.2% | viability increase [3] -0.72% | viability [4] 96.4% | viability [5] 105% | inhibition [6] 0.685% | RAM network inhibition [7] 1.92%

O=C(CSc1nnc(Cc2cc(=O)[nH]c(=O)[nH]2)n1-c1ccccc1)N1CCCCC1
inactive: growth inhibition [1] -4.77% | growth inhibition [2] 5.95% | viability increase [3] -2.54% | viability [4] 99.7% | viability [5] 90.4% | inhibition [6] 1.02% | RAM network inhibition [7] -2.08%

Cc1nc2ccc3nc(NC(=O)C4COc5ccccc5O4)sc3c2s1 (centres undefined)
inactive: growth inhibition [1] -10.6% | growth inhibition [2] 0.74% | viability increase [3] -4.93% | viability [4] 86.8% | viability [5] 80.6% | inhibition [6] 1.55% | RAM network inhibition [7] -0.06%

Cc1ccc(C)n1-n1c(C)nc2scc(-c3cccs3)c2c1=O
inactive: growth inhibition [1] -13.1% | growth inhibition [2] 1.95% | viability increase [3] -3.42% | viability [4] 72.1% | viability [5] 71.6% | inhibition [6] 0.72% | RAM network inhibition [7] 2.2%

COc1ccc(OCCSc2ncnc3nc[nH]c23)cc1
inactive: growth inhibition [1] 2.66% | growth inhibition [2] 22.4% | viability increase [3] -3.5% | viability [4] 86.6% | viability [5] 81.3% | inhibition [6] 3.27% | RAM network inhibition [7] 4.46%

COc1ccc(Cl)cc1S(=O)(=O)N1CCN=C1C
inactive: growth inhibition [1] 1.52% | growth inhibition [2] -3.21% | viability increase [3] -2.75% | viability [4] 90.8% | viability [5] 90% | inhibition [6] 0.03% | RAM network inhibition [7] 7.99%

COc1ccccc1NC(=O)CSc1nc(O)cc(=O)n1-c1ccccc1OC
inactive: growth inhibition [1] -0.915% | growth inhibition [2] -0.015% | viability increase [3] 0.76% | viability [4] 100% | viability [5] 100% | inhibition [6] 0.485% | RAM network inhibition [7] 3.1%

CCC(=O)Nc1cccc(NC(=O)c2cc3ccccc3o2)c1
inactive: growth inhibition [1] -10.9% | growth inhibition [2] -9.17% | viability increase [3] -1.82% | viability [4] 93.8% | viability [5] 90.2% | inhibition [6] 1.2% | RAM network inhibition [7] 5.21%

COc1ccc(S(=O)(=O)NCc2ccc3c(c2)cc(C)n3C)cc1
inactive: growth inhibition [1] -0.89% | growth inhibition [2] -11.2% | viability increase [3] -4.17% | viability [4] 99.1% | viability [5] 96% | inhibition [6] 1.31% | RAM network inhibition [7] 7.17%

O=C(Nc1cccnc1)C(Cc1ccccc1)n1cccc1 (centres undefined)
inactive: growth inhibition [1] -15.5% | growth inhibition [2] -13.4% | viability increase [3] -4.93% | viability [4] 102% | viability [5] 91.8% | inhibition [6] 0.44% | RAM network inhibition [7] 4.6%

CC(=O)Nc1ccc(S(=O)(=O)c2ccc(N)cc2)cc1N
inactive: growth inhibition [1] -3.35% | growth inhibition [2] 2.46% | viability increase [3] -1.15% | viability [4] 104% | viability [5] 98.8% | inhibition [6] 2.1% | RAM network inhibition [7] 3.91%

O=C(Nc1nc2cc3c(cc2s1)OCO3)C1=COCCO1
inactive: growth inhibition [1] -9.14% | growth inhibition [2] -31.3% | viability increase [3] -6.84% | viability [4] 45.8% | viability [5] 41.3% | inhibition [6] 1.75% | RAM network inhibition [7] 5.3%

N#Cc1nc(-c2ccccc2F)oc1NCCN1CCOCC1
inactive: growth inhibition [1] -19.2% | growth inhibition [2] -36.8% | viability increase [3] -1.89% | viability [4] 104% | viability [5] 95% | inhibition [6] 1.17% | RAM network inhibition [7] 0.32%

COc1ccccc1-n1c(SC)nc(O)cc1=O
inactive: growth inhibition [1] 1.24% | growth inhibition [2] -7.61% | viability increase [3] 0.84% | viability [4] 105% | viability [5] 99% | inhibition [6] 2.01% | RAM network inhibition [7] 4.2%

COc1ccc(-n2c(Cc3cc(=O)[nH]c(=O)[nH]3)nnc2SCc2ccccc2)cc1
inactive: growth inhibition [1] 6.28% | growth inhibition [2] -3.2% | viability increase [3] -0.7% | viability [4] 108% | viability [5] 103% | inhibition [6] 0.455% | RAM network inhibition [7] 3.82%

O=C(Nc1cccc2c1CCCC2)c1ccc(Br)o1
inactive: growth inhibition [1] -11.8% | growth inhibition [2] 6.87% | viability increase [3] -1.15% | viability [4] 79.6% | viability [5] 68% | inhibition [6] 2.19% | RAM network inhibition [7] 9.1%

O=C(NCc1ccccc1)c1cc(S(=O)(=O)N2CCOCC2)ccc1F
inactive: growth inhibition [1] -3.95% | growth inhibition [2] -30.7% | viability increase [3] 0.27% | viability [4] 94.7% | viability [5] 93% | inhibition [6] 3.29% | RAM network inhibition [7] 3.42%

O=C(NCC(c1cccs1)N1CCOCC1)c1cc2ccccc2o1 (centres undefined)
inactive: growth inhibition [1] -2.08% | growth inhibition [2] -15.1% | viability increase [3] -1.69% | viability [4] 99.3% | viability [5] 100% | inhibition [6] 0.345% | RAM network inhibition [7] 0.26%

Cc1cc(-c2ccco2)n(CC(=O)NCCCc2ccccc2)n1
inactive: growth inhibition [1] -13.3% | growth inhibition [2] -2.17% | viability increase [3] -1.48% | viability [4] 100% | viability [5] 97% | inhibition [6] 0.905% | RAM network inhibition [7] -0.37%

CC(=O)c1ccc(OCC(O)CN2CCC(C)CC2)cc1 (centres undefined)
inactive: growth inhibition [1] -0.26% | growth inhibition [2] 9.25% | viability increase [3] -0.16% | viability [4] 101% | viability [5] 101% | inhibition [6] 0.54% | RAM network inhibition [7] -2.94%

O=C(O)CCCCCN1C(=O)c2ccc(C(=O)O)cc2C1=O
inactive: growth inhibition [1] -14.4% | growth inhibition [2] -10.8% | viability increase [3] 1.08% | viability [4] 103% | viability [5] 105% | inhibition [6] 1.88% | RAM network inhibition [7] 6.72%

CSC1=NCCN1C(=O)c1ccc(S(=O)(=O)N2CCOCC2)cc1
inactive: growth inhibition [1] 3.77% | growth inhibition [2] 10.2% | viability increase [3] -1.31% | viability [4] 102% | viability [5] 94.1% | inhibition [6] 0.62% | RAM network inhibition [7] 3.04%

CCOc1ccc(N(CC(=O)O)S(=O)(=O)c2cccnc2)cc1
inactive: growth inhibition [1] -0.125% | growth inhibition [2] -2.17% | viability increase [3] 1.18% | viability [4] 94.4% | viability [5] 102% | inhibition [6] -0.27% | RAM network inhibition [7] 7.23%

Cc1ccc(NC2=CC(=O)CC(c3ccco3)C2)c(N)c1 (centres undefined)
inactive: growth inhibition [1] -4.58% | growth inhibition [2] 5.45% | viability increase [3] -4.41% | viability [4] 81.2% | viability [5] 86.5% | inhibition [6] 0.07% | RAM network inhibition [7] 2.43%
